The M2OR odorant receptor database
Substitutions are numbered along the chain they refer to.

Columns and labels:
Details in all cases: stereoisomer not certain
[1] = target: T1, OR2A7 (Homo sapiens) (UniProt Q96R45)
T1 sequence (whole entry): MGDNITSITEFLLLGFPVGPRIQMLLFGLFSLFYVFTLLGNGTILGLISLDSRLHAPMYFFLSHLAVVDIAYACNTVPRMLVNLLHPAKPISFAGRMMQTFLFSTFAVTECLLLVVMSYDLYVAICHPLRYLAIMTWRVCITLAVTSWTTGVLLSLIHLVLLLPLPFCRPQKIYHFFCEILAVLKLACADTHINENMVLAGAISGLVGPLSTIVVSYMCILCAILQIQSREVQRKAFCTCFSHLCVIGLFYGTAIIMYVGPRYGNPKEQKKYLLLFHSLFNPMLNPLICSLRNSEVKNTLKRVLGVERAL
Method in brief: (§1)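 Whether a receptor–molecule pair is responsive (active) rests on the original authors' judgment that its measured signal was statistically different from baseline. Pairs without that judgment are non-responsive (inactive). Sources used varied assay methods, commonly transient luciferase assays in mammalian cell lines.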

[2] = system: T2, OR2A1 T73A R74C S168C
T2 sequence (whole entry): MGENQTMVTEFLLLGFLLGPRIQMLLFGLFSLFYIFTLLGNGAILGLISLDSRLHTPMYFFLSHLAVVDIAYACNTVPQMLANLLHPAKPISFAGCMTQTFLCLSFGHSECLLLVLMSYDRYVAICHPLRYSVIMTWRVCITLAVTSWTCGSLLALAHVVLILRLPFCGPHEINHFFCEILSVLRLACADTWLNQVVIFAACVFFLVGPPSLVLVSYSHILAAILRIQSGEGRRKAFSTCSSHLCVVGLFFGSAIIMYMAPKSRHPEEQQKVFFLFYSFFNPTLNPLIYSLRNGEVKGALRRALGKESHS
Method in brief: as §1

[3] = target: T3, OR2A12 (Homo sapiens) (UniProt Q8NGT7)
T3 sequence (whole entry): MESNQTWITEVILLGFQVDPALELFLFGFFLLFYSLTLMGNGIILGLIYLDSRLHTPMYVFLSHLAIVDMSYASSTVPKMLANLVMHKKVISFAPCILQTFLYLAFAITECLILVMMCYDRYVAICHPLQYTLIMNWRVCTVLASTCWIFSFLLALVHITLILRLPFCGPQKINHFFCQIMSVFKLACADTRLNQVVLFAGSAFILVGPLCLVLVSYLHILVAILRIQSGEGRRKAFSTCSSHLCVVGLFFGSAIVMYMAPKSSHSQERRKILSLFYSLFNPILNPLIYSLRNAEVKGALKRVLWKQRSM
Method in brief: as §1

[4] = target: T4, OR2A14 (Homo sapiens) (UniProt Q96R47)
T4 sequence (whole entry): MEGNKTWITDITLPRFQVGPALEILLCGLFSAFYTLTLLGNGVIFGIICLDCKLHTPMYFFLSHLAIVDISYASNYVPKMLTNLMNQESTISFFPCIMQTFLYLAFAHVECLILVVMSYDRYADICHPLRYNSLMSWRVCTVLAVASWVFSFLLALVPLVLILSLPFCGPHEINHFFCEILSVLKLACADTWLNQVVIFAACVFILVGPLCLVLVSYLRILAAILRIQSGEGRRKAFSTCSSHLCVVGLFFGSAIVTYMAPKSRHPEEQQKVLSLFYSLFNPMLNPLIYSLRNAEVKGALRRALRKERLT
Method in brief: as §1

[5] = target: T5, OR2A2 (Homo sapiens) (UniProt Q6IF42)
T5 sequence (whole entry): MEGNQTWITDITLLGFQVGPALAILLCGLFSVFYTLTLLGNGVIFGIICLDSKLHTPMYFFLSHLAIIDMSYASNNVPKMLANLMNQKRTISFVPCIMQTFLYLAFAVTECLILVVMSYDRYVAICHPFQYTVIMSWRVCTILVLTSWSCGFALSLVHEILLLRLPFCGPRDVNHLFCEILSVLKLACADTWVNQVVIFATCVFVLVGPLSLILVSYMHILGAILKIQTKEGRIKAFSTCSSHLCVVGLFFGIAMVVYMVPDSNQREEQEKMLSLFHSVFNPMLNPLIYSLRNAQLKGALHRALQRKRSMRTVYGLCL
Method in brief: as §1

[6] = target: T6, OR2A25 (Homo sapiens) (UniProt A4D2G3)
T6 sequence (whole entry): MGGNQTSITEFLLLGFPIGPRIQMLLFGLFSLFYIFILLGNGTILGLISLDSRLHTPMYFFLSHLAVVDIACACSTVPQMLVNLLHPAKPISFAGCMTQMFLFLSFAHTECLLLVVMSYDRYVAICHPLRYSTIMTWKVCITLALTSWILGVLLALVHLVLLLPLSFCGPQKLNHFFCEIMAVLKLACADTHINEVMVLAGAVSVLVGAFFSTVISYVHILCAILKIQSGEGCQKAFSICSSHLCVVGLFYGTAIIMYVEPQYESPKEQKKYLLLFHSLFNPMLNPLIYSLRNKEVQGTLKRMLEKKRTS
Method in brief: as §1

[7] = system: T7, OR2A2
T7 sequence (whole entry): T5 sequence (whole entry) with F280L
Method in brief: as §1

[8] = target: T8, OR2A4 (Homo sapiens) (UniProt O95047)
T8 sequence (whole entry): T1 sequence (whole entry) with T9R, C238R, F250V
Method in brief: as §1

[9] = target: T9, OR2A5 (Homo sapiens) (UniProt Q96R48)
T9 sequence (whole entry): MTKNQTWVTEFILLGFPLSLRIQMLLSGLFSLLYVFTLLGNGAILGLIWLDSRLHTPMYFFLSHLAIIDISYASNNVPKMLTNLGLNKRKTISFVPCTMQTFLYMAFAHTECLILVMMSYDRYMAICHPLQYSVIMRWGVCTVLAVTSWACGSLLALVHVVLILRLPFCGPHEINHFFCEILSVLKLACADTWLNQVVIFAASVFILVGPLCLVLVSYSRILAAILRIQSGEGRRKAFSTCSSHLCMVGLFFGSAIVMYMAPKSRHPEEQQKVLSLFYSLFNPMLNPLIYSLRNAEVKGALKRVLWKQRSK
Method in brief: as §1

[10] = system: T10, OR2A5 I126V A202S A255T
T10 sequence (whole entry): T9 sequence (whole entry) with I126V, A202S, A255T
Method in brief: as §1

[11] = system: T11, OR2A7
T11 sequence (whole entry): T1 sequence (whole entry) with T9R
Method in brief: as §1

[12] = target: T12, OR2AE1 (Homo sapiens) (UniProt Q8NHA4)
T12 sequence (whole entry): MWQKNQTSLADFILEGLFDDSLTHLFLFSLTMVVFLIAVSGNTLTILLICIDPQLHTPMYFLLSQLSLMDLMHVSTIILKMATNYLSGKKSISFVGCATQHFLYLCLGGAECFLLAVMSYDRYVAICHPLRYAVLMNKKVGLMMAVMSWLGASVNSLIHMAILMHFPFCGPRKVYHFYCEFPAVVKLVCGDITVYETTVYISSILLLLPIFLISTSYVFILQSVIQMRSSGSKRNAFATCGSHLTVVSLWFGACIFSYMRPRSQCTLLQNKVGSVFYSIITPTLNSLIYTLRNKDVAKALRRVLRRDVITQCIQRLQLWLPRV
Method in brief: as §1

[13] = target: T13, OR2AG1 (Homo sapiens) (UniProt Q9H205)
T13 sequence (whole entry): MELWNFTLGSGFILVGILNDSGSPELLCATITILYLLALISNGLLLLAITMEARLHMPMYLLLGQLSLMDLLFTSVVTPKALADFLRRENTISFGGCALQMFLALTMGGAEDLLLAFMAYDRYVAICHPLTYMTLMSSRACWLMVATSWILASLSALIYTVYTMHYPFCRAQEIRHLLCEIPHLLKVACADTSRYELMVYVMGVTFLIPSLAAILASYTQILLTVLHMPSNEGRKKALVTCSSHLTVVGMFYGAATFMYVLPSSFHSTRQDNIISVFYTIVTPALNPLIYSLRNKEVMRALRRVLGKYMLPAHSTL
Method in brief: as §1

[14] = target: T14, OR2AG2 (Homo sapiens) (UniProt A6NM03)
T14 sequence (whole entry): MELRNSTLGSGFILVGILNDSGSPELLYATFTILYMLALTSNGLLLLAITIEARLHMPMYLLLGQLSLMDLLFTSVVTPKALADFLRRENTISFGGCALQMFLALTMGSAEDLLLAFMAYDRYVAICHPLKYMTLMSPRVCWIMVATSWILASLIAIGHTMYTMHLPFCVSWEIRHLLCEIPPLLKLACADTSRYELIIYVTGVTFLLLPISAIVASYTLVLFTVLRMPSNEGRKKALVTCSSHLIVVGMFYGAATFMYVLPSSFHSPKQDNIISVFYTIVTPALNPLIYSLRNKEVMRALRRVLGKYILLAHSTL
Method in brief: as §1

[15] = target: T15, OR2AJ1 (Homo sapiens) (UniProt Q8NGZ0)
T15 sequence (whole entry): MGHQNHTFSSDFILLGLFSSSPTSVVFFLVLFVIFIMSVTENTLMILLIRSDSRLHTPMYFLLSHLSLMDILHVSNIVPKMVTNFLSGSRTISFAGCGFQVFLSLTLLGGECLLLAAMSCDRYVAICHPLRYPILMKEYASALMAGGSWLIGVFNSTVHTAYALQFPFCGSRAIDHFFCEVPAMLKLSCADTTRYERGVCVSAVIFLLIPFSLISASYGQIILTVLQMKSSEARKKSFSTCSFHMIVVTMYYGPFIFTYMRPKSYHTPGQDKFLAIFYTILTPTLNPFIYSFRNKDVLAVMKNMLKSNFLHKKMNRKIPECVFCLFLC
Method in brief: as §1

[16] = target: T16, OR2AK2 (Homo sapiens) (UniProt Q8NG84)
T16 sequence (whole entry): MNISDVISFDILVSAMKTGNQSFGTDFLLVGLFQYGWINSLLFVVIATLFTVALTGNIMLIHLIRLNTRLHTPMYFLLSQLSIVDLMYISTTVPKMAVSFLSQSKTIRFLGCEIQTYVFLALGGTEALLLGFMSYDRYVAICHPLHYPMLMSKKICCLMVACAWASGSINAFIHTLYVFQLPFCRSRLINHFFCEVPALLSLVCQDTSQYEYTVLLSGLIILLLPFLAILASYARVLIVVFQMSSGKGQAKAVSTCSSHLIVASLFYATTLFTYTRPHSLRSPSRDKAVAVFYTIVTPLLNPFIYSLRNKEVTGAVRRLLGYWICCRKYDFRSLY
Method in brief: as §1

[17] = target: T17, OR2AP1 (Homo sapiens) (UniProt Q8NGE2)
T17 sequence (whole entry): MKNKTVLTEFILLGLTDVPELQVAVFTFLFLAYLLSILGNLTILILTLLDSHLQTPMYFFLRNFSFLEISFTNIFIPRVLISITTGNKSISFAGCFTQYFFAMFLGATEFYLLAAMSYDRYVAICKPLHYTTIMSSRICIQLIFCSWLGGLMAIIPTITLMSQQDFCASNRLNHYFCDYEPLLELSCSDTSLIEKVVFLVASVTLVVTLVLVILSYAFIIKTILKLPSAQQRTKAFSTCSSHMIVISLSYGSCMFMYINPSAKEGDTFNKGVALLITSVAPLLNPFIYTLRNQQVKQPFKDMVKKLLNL
Method in brief: as §1

[18] = target: T18, OR2AT4 (Homo sapiens) (UniProt A6NND4)
T18 sequence (whole entry): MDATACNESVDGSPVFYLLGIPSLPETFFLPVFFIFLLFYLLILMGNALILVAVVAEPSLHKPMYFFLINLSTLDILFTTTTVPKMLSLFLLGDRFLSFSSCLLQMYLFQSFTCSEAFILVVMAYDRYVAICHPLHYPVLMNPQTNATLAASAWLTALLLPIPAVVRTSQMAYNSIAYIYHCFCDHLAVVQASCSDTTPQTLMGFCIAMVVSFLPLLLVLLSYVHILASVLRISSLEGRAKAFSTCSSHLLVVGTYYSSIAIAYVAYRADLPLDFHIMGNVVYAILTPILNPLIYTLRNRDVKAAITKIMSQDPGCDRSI
Method in brief: as §1

[19] = target: T19, OR2B11 (Homo sapiens) (UniProt Q5JQS5)
T19 sequence (whole entry): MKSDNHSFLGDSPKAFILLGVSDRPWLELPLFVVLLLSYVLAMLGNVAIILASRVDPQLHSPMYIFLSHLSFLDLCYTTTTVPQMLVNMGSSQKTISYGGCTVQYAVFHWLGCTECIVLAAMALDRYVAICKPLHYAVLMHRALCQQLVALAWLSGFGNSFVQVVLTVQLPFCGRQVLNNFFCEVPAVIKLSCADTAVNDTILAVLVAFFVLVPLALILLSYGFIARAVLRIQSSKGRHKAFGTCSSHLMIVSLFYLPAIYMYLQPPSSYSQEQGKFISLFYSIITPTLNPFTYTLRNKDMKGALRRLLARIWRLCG
Method in brief: as §1

[20] = target: T20, OR2B2 (Homo sapiens) (UniProt Q9GZK3)
T20 sequence (whole entry): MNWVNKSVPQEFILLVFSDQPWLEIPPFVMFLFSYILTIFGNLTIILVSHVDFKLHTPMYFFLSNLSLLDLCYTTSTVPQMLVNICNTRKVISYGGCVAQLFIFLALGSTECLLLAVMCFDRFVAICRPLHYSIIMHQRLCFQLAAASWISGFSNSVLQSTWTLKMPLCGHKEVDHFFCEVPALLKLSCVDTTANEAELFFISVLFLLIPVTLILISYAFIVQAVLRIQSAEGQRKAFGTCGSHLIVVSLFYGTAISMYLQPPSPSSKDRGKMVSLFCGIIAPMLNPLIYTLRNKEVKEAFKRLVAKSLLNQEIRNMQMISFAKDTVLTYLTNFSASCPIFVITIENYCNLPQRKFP
Method in brief: as §1

Measured: odorant receptor agonist call

CCCCCCCCCCCC(=O)OC
inactive: [1]

CCCCCCCC(=O)OCC
inactive: [1]

CCCCCCC=CCCC=O
inactive: all assays above
